Test results reported in ChEMBL document CHEMBL3351301, “Synthesis of triazole Schiff bases: novel inhibitors of nucleotide pyrophosphatase/phosphodiesterase-1” (Bioorg Med Chem, 2014).
Active and inactive are the calls of the source. The rule behind the calls is not given here.

What was measured:
[1] = Inhibition of snake venom NPP1 using bis(p-nitrophenyl)phosphate preincubated for 30 mins by spectrophotometry; parameters: species or system Serpentes
Method in brief: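 Snake venom PDE1/NPP1 at 7.42 × 10^-4 units, dissolved in cold deionized water. Assay in 33 mM Tris-HCl pH 8.8 with 30 mM magnesium acetate cofactor. Preincubated 30 min at 37 °C, then started with 0.33 mM bis(p-nitrophenyl)phosphate (total). p-Nitrophenol release read at 410 nm. Initial rates taken as Vmax/min and % inhibition calculated against control. Triplicates; IC50 derived by enzyme-kinetics fitting.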

[2] = Cytotoxicity against human PC3 cells; format: functional, cell-based; settings: PC-3
[3] = target: Carbonic anhydrase (Homo sapiens) (UniProt P00918+P43166+P00915+P07451+P23280+O43570+Q9ULX7+Q16790+P22748+Q8N1Q1+Q9Y2D0+P35218); assay: Inhibition of carbonic anhydrase (unknown origin); format: protein assay

## O=[N+]([O-])c1ccc(/C=N/c2nnc[nH]2)cc1
[1]
  IC50: Not Active
[2]
  IC50: > 30 µM

## CCOc1cccc(/C=N/n2cnnc2)c1O
[1]
  IC50: Not Active
[2]
  IC50: > 30 µM

## COc1cccc(/C=N/c2nnc[nH]2)c1O
[1]
  IC50: Not Active
[2]
  IC50: > 30 µM

## Cc1ccc(O)c(/C=N/c2nnc[nH]2)c1
[1]
  IC50: Not Active
[2]
  IC50: > 30 µM

## Oc1ccccc1/C=N/c1nnc[nH]1
[1]
  IC50: Not Active
[2]
  IC50: > 30 µM

## COc1ccc(/C=N/c2nnc[nH]2)cc1OC
[1]
  IC50: Not Active
[2]
  IC50: > 30 µM

## CN(C)c1ccc(/C=N/c2nnc[nH]2)cc1
[1]; read-out: IC50
  IC50: 132 µM
[2]
  IC50: > 30 µM
[3]
  inhibition: inactive

## Oc1c(Cl)cc(Cl)cc1/C=N/c1nc[nH]n1
[1]
  IC50: Not Active
[2]
  IC50: > 30 µM

## COc1ccc(/C=N/n2cnnc2)cc1OC
[1]
  IC50: Not Active
[2]
  IC50: > 30 µM

## Oc1cccc(/C=N/n2cnnc2)c1
[1]
  IC50: Not Active
[2]
  IC50: > 30 µM

## Oc1ccc(/C=N/n2cnnc2)cc1
[1]
  IC50: Not Active
[2]
  IC50: > 30 µM

## Oc1ccc(Cl)cc1/C=N/n1cnnc1
[1]; read-out: IC50
  IC50: 251 µM
[2]
  IC50: > 30 µM
[3]
  inhibition: inactive

## Oc1c(Br)cc(Br)cc1/C=N/c1nnc[nH]1
[1]
  IC50: Not Active
[2]
  IC50: > 30 µM

## COc1ccc(/C=N/n2cnnc2)cc1
[1]
  IC50: Not Active
[2]
  IC50: > 30 µM

## CCOc1ccc(/C=N/n2cnnc2)cc1
[1]
  IC50: Not Active
[2]
  IC50: > 30 µM

## COc1cccc(/C=N/n2cnnc2)c1O
[1]
  IC50: Not Active
[2]
  IC50: > 30 µM

## Brc1ccc(/C=N/n2cnnc2)cc1
[1]; read-out: IC50
  IC50: 823 µM
[2]
  IC50: > 30 µM

## Oc1ccccc1/C=N/n1cnnc1
[1]
  IC50: Not Active
[2]
  IC50: > 30 µM

## CSc1ccc(/C=N/c2nnc[nH]2)cc1
[1]
  IC50: Not Active
[2]
  IC50: > 30 µM

## O=C(O)CN(CCN(CC(=O)O)CC(=O)O)CC(=O)O [EDETIC ACID]
[1]; read-out: IC50
  IC50: 278 µM

## Oc1cc(O)c(/C=N/n2cnnc2)c(O)c1
[1]; read-out: IC50
  IC50: 1160 µM
[2]
  IC50: > 30 µM

## Oc1ccc(Br)cc1/C=N/n1cnnc1
[1]; read-out: IC50
  IC50: 405 µM
[2]
  IC50: > 30 µM

## Clc1ccc(/C=N/c2nnc[nH]2)c(Cl)c1
[1]
  IC50: Not Active
[2]
  IC50: > 30 µM

## CCOc1ccc(/C=N/c2nnc[nH]2)c(O)c1
[1]
  IC50: Not Active
[2]
  IC50: > 30 µM

## CSc1ccc(/C=N/n2cnnc2)cc1
[1]
  IC50: Not Active
[2]
  IC50: > 30 µM

## Oc1cccc(/C=N/n2cnnc2)c1O
[1]; read-out: IC50
  IC50: 153 µM
[2]
  IC50: > 30 µM
[3]
  inhibition: inactive
